SKKanGAS inh = SKKanGAS growth inhibition. S. pyogenes SKKanGAS, kanamycin growth, BacTiter-Glo, 6 h. inhibition, % at 7.5 µM. actives 1.3% (n = 300,000);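 active means mean replicate score, as percent of positive control median, at least 50; inconclusive means mean below 50 but one replicate at or above 50; inactive means mean and every replicate below 50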;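 further: strain carries kanamycin resistance gene driven by streptokinase promoter and grows in 40 µg/ml kanamycin; loss of luminescence reflects streptokinase promoter inhibition or plain growth inhibition; 0% = median of DMSO wells and 100% = positive control at its reference dose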
CSC inhib = blocks cancer stem cells; cancer stem cell-like cells viability, luminescence; inhibition, % at 7.5 µM; actives 1.1% (n = 300,000); in the data active means inhibition above about 75%; inconclusive means no clear call, values can overlap the other calls; tested in HMLE shEcad cells
Mdm2 MdmX PPI = human Mdm2/MdmX binding inhibition. O15151+Q00987. SaOS-2 split-luciferase Mdm2/MdmX complementation, luminescence. inhibition, % at 8 µM. actives 3% (n = 330,000);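 active means inhibition of at least 50% at 8 µM in the primary screen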
T cruzi repl = blocks replication of Trypanosoma cruzi; T. cruzi beta-gal in NIH3T3, luminescence, 90 h; actives 1.4% (n = 300,000); inhibition, % (no concentration beside the values); AID 1885;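 active means mean inhibition across valid replicates above about 55%, limit read from the data; inconclusive means mean below that limit but half or more replicates reach it; inactive means mean below it, under half of replicates reach it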;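 further: signal also drops with host cell toxicity which is not excluded here; 0% = plate median of DMSO wells and 100% = zero luminescence signal; higher percent means less beta-gal luminescence so fewer parasites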
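Read-out: Parasite load inhibition, % | Test system: Mouse NIH/3T3 fibroblasts infected with β-gal-expressing T. cruzi Tulahuen C4 | Amount: 5,000 cells/well | Medium: DMEM, 2% fetal bovine serum | Signal: GalScreen β-gal luminescence, detergent lysis, 60 min | Timing: 3 h attach, ≥90 h co-culture | Also added: Tulahuen C4 trypomastigotes, 5000/well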
aSyn UTR inh = 5' untranslated region of α-synuclein, MLPCN primary screen. alpha-synuclein 5'UTR reporter, inhibitor activity. inhibition, % (tested at 7.5 µM). actives 0.82% (n = 300,000). AID 1813; in the data active means inhibition above about 60%; inconclusive means no clear call, values can overlap the other calls;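 further: H4 neuroglioblastoma cells stably carrying SNCA 5'UTR luciferase fusion; 0% = DMSO wells and 100% = positive control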
The depositor's hits bear a star; u = inconclusive; x = not tested or not shown. The list is not random: actives were taken first. Their share in the collection is about 5.4%.

SMILES | SKKanGAS inh | CSC inhib | Mdm2 MdmX PPI | T cruzi repl | aSyn UTR inh
O=C(Oc1ccc(Cl)c2cccnc12)N1CCCCC1 | 10 | -5 | 17 | -17 | -28
Cc1ccc(C(C)C)c(OCc2ccc(C(=O)N/N=C/c3cccc(O)c3O)cc2)c1 | 86* | 111* | x | 58* | 108*
O=C(Nc1ccccc1)Nc1nnc(Cc2ccc(F)cc2)s1 | -6 | 42 | 7 | -7 | -33
OCCNc1ncnc2ccc(Br)cc12 | -3 | -18 | 48 | -6 | 2
C[C@H]1COC(=O)[C@H](NC(=O)OCC2c3ccccc3-c3ccccc32)C/C=C\C[C@H](CC(=O)N(CCO)Cc2ccccc2)C(=O)N1 | x | -15 | 9 | x | x
CCn1c(=O)c(C(=O)NCCc2ccccc2)c(O)c2ccccc21 | 13 | 95* | 28 | 22 | 21
CCn1cc([N+](=O)[O-])c(C(=O)Nc2ccn(Cc3ccccc3)n2)n1 | -6 | -8 | -4 | 0 | -10
O=C(CCc1ccncc1)NC1CCCc2c1cnn2-c1ccc(F)cc1F (configuration not stated) | 0 | 3 | 19 | -8 | -14
Cc1nn(-c2ccccc2)c2sc(C(=O)N3CCc4ccccc4C3)cc12 | 55* | x | x | 2 | 6
COc1cc(C(=O)NCCCN(C)C)ccc1OCC(=O)Nc1cccc(C(F)(F)F)c1 | -5 | 4 | 6 | 57* | -2
CC(C)c1ccc(-c2nc(N3CCCC3)nc3n[nH]c(N)c23)cc1 | 53* | 37 | 38 | -9 | 50
Cc1ccc(CNC(N)=S)cc1 | 0 | -24 | -4 | -10 | 2
Cc1cc(NC(=O)CCSc2nc(-c3ccco3)cc(C(F)(F)F)n2)no1 | 6 | 15 | -4 | 26 | 20
O=S(=O)(Nc1ccc(O)c(Sc2nc3ccccc3s2)c1)c1cccc2ccccc12 | 81* | 81* | 17 | -9 | 22
COc1ccc(C(c2c[nH]c3ccccc23)c2c[nH]c3ccccc23)cc1O | 28 | 119* | 10 | 21 | -41
O=C(N/N=C/c1ccc([N+](=O)[O-])s1)c1ccccc1Br | 9 | x | 22 | 52 | 47
Cc1ccc(OCc2nc(-c3cccs3)no2)c([N+](=O)[O-])c1 | 10 | 1 | -201 | 7 | -64
COCCCNc1nc(N)c([N+](=O)[O-])c(NCc2ccccc2)n1 | -2 | -6 | 26 | -23 | u
COCCn1cc(C(=O)N2CCN(C)CC2)c2c3ccccc3n(C)c2c1=O | 2 | -11 | -3 | 3 | -5
O=[N+]([O-])c1nn(-c2ccc(Cl)cc2)n(O)c1=NCc1ccccc1 | 2 | 7 | 8 | 14 | -46
CCCCCCC(=O)NNC(=O)c1c(O)c2ccccc2n(CC)c1=O | 112* | 10 | 5 | 10 | 15
CC(/C=C/c1ccc(N(C)C)cc1)=N\N=C1\NC(=O)CC(C(=O)Nc2ccccc2)S1 (configuration not stated) | 75* | 0 | -7 | 9 | -73
CCSc1nnnn1-c1ccccc1 | 4 | -13 | 25 | 3 | 6
C=C(C)CSc1nnc([C@@H](NC(=O)OC(C)(C)C)C(C)CC)o1 (some centres not stated) | 0 | 0 | 4 | 11 | 3
Cc1nn(C)c(C)c1C(C)NC(=O)c1cc(COc2ccc(F)c(F)c2)on1 (configuration not stated) | -7 | -16 | -61 | -5 | -68
SMILES | SKKanGAS inh | CSC inhib | Mdm2 MdmX PPI | T cruzi repl | aSyn UTR inh
COC(=O)c1ccc(COc2ccc(Cl)cc2)o1 | -4 | -2 | 0 | -9 | -48
COc1ccc(CNC(=O)CC2C[C@H](C(=O)N3CCOCC3)[C@@]3(CCC4CCCC4)c4[nH]c5ccccc5c4CCN3C2=O)cc1OC (some centres not stated) | x | x | 30 | x | x
O=C(Nc1cccc(-c2nn[nH]n2)c1)c1csc2c1CCCC2 | 10 | -3 | 32 | 2 | 3
COc1ccccc1Nc1nc(N)nc(CSC(=S)N2CCN(c3ccccc3)CC2)n1 | 18 | -4 | -13 | 63* | -12
CCOc1ccccc1C(=O)Nc1c[nH]c(=O)[nH]c1=O | -3 | x | 7 | -1 | 62*
O=C(N/N=C/c1ccc[nH]1)c1sc2ccccc2c1Cl | 11 | 93* | 29 | 69* | -105
CCCCCCSc1cccc(-c2nc3ccc(Cl)cn3c2NCc2ccccc2)c1 | 12 | 76* | 31 | 38 | 7
COc1ccc(/C=C2\Sc3ccc(C(=O)N4CCCC4)cc3N(C)C2=O)cc1OC | 100* | -5 | 40 | 6 | 15
C/C(=N/NC(=O)c1ccccn1)c1ccncc1 | -1 | 14 | -22 | -7 | -116
COc1ccc(CCC(=O)N(C)CC(=O)Nc2cc(C)ccc2C)cc1 | -2 | 22 | -5 | -6 | 10
Cc1nnc(NC(=O)c2ccc(S(=O)(=O)N3CC(C)CC(C)C3)cc2)o1 (configuration not stated) | 54* | 33 | 30 | -5 | -2
COc1ccc(NC(=O)c2cccc(Oc3ccc([N+](=O)[O-])cc3Cl)c2)cc1 | 5 | 48 | -5 | 2 | -9
O=C(Cn1cnc([N+](=O)[O-])n1)NCc1ccccc1 | 5 | 3 | 9 | 79* | 9
CC1CCN(c2nc(-c3cccnc3)nc3scc(-c4ccccc4)c23)CC1 | 75* | 95* | 17 | 30 | -4
O=C(Oc1ccc(Cl)c2cccnc12)N1CCOCC1 | -1 | -9 | 3 | -5 | -6
CCN(CC)CCN1C(=O)C(=O)/C(=C(/O)c2ccc(S(=O)(=O)N3CCOCC3)cc2)C1c1ccc(C(C)C)cc1 (configuration not stated) | 0 | -4 | 23 | -11 | -7
Cc1ccc(-n2c(SCC(=O)c3c(N)n(C)c(=O)n(C)c3=O)nc3sc4c(c3c2=O)CCCC4)c(C)c1 | 7 | 5 | 39 | 68* | 24
CC(C)Oc1ccc(CC2CCC(=O)N(C)C2=O)cc1 (configuration not stated) | -2 | -4 | -32 | -9 | -7
COc1ccccc1C(=O)Nc1nnc(-c2ccc3c(c2)CCCC3)o1 | 58* | 28 | -29 | -1 | -22
N#C/C(=C(/O)c1ccccc1F)c1nc2cc(C(F)(F)F)ccc2s1 | 11 | 18 | 8 | x | x
CCCC[n+]1ccn(C2=C([O-])c3ccccc3C(=O)/C2=N\S(=O)(=O)c2ccccc2)c1 | 59* | 20 | 41 | 1 | 55
O=C(NCCc1ccc(Cl)cc1)c1cc(-c2ccccn2)nc2ccccc12 | 1 | 18 | 38 | 26 | -31
CCNC(=O)CSc1nnc(-c2cccc(S(=O)(=O)N3CCOCC3)c2)o1 | x | x | 2 | x | x
CCN(CC(=O)Nc1c(F)cccc1F)C(=O)/C=C/c1ccc(S(=O)(=O)N2CCCCCC2)cc1 | -1 | 5 | 17 | 5 | 78*
CCN(c1ccccc1)S(=O)(=O)c1ccc(Cl)c(C(=O)NCC2CCCO2)c1 (configuration not stated) | 0 | -6 | 3 | 3 | -25
COc1cccc(CC2(CO)CCCN(Cc3cn(C)c4ccccc34)C2)c1 (configuration not stated) | -12 | 10 | 34 | 65* | 17

Screens as filed in PubChem.
